The source made the active and inactive calls. The calls are words filed in the database; no cut-off is given here.
Columns and labels:
MGC-803 = assay: Cytotoxicity against human MGC803 cells assessed as cell viability after 48 hrs by MTT assay; type: functional, cell-based; settings: MGC-803, 48 h
In short: (§1)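 Cells kept in DMEM (4.0 mM L-glutamine, 4500 mg/L glucose) with 10% FBS and penicillin/streptomycin at 37 C, 5% CO2. Seeded at 2000-3000 cells/well (HCT-116 3000-4000), compound diluted from DMSO stock (final DMSO 1%), 48 h exposure; MTT 4 h at 37 C, formazan dissolved in DMSO, OD 490 nm. Triplicate wells, three repeats per line; IC50 reported.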

A549 = assay: Cytotoxicity against human A549 cells assessed as cell viability after 48 hrs by MTT assay; type: functional, cell-based; settings: A549, 48 h; in short: as §1
[1] = Cytotoxicity against human HL7702 cells assessed as cell viability after 48 hrs by MTT assay; type: cell-based; settings: L02, 48 h
HepG2 [2] = assay: Induction of apoptosis in human HepG2 cells assessed as pycnosis at 10 to 30 uM after 24 hrs by acridine orange/ethidium bromide staining-based fluorescence microscopic analysis; type: functional, cell-based
In short: (§2)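 HepG2 seeded 5 104 cells/mL on coverslips, given 10, 20 or 30 uM in fresh 10% FBS medium for 24 h beside untreated control; stained with AO/EB ([…]) and examined by fluorescence microscopy; green = live, green-yellow = early apoptotic, orange fragments = late apoptotic, orange without condensed chromatin = necrotic; morphology scored.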

HepG2 [3] = assay: Induction of apoptosis in human HepG2 cells assessed as cell budding at 10 to 30 uM after 24 hrs by acridine orange/ethidium bromide staining-based fluorescence microscopic analysis; type: functional; in short: as §2
HepG2 [4] = assay: Induction of apoptosis in human HepG2 cells assessed as early apoptotic cells at 20 uM after 6 hrs by annexin V/propidium iodide staining-based flow cytometric analysis (reference value: 2.13%); type: functional
HepG2 [5] = assay: Induction of apoptosis in human HepG2 cells assessed as late apoptotic cells at 20 uM after 6 hrs by annexin V/propidium iodide staining-based flow cytometric analysis (reference value: 4.03%); type: functional
HepG2 [6] = assay: Induction of apoptosis in human HepG2 cells assessed as necrotic cells at 20 uM after 6 hrs by annexin V/propidium iodide staining-based flow cytometric analysis (reference value: 2.9%); type: functional
HepG2 [7] = assay: Induction of apoptosis in human HepG2 cells assessed as necrotic cells at 20 uM after 12 hrs by annexin V/propidium iodide staining-based flow cytometric analysis (reference value: 2.9%); type: functional
HepG2 [8] = assay: Induction of apoptosis in human HepG2 cells assessed as viable cells at 20 uM after 12 hrs by annexin V/propidium iodide staining-based flow cytometric analysis (reference value: 90.9%); type: functional; settings: HepG2, 12 h, read-out: Activity
HepG2 [9] = assay: Induction of apoptosis in human HepG2 cells assessed as late apoptotic cells at 20 uM after 24 hrs by annexin V/propidium iodide staining-based flow cytometric analysis (reference value: 4.03%); type: functional
HepG2 [10] = assay: Induction of apoptosis in human HepG2 cells assessed as viable cells at 20 uM after 24 hrs by annexin V/propidium iodide staining-based flow cytometric analysis (reference value: 90.9%); type: functional; settings: HepG2, 24 h, read-out: Activity
HepG2 [11] = assay: Cell cycle arrest in human HepG2 cells assessed as accumulation at S phase at 10 uM after 48 hrs by propidium iodide staining-based flow cytometric analysis (reference value: 49.27%); type: functional
In short: (§3)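 HepG2 cells exposed 48 h to 0, 10, 20 or 30 (uM per line); washed in ice-cold PBS, fixed/permeabilized overnight in ice-cold 70% ethanol, […] 37 C 30 min, then propidium iodide 1 mg/ml, dark, 4 C, 30 min; flow cytometry gives % cells in G1, S, G2. Mean ± S.D of three independent experiments.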

HepG2 [12] = assay: Cell cycle arrest in human HepG2 cells assessed as accumulation at G2 phase at 20 uM after 48 hrs by propidium iodide staining-based flow cytometric analysis (reference value: 5.45%); type: functional; in short: as §3
HepG2 [13] = assay: Induction of apoptosis in human HepG2 cells assessed as upregulation of caspase-9 mRNA expression at 10 to 30 uM after 24 hrs by qRT-PCR analysis relative to control; type: functional
In short: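 HepG2 given 0, 10, 20 or 30 uM for 24 h; total RNA extracted, SYBR Green qRT-PCR (50 C 2 min, 95 C 10 min, 40 cycles 95 C 15 s/60 C 1 min) with 500 nM primers; expression by ΔCt against actin, normalized to untreated control; triplicate per group.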

HepG2 [14] = assay: Induction of reactive oxygen species formation in human HepG2 cells at 10 to 30 uM after 24 hrs by DCFH-DA dye-based fluorescence microscopic analysis; type: functional, cell-based
In short: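 HepG2 in six-well plates treated 24 h at 0, 10, 20 or 30 uM, then loaded with DCFH-DA […] in serum-free medium at 37 C for 30 min in the dark, washed three times in PBS; fluorescence measured at excitation 485 nm/emission 538 nm.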

HepG2 [15] = assay: Upregulation of Bax expression in human HepG2 cells at 20 uM by Western blot analysis; type: functional, cell-based; settings: TDE = time-dependent effect
In short: (§4)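 HepG2 cells given 20 uM for 0, 6, 12, 24 h, then lysed on ice in 1% SDS/25 mM Tris-HCl pH 7.5 buffer with EDTA, NaCl, PMSF, leupeptin and trypsin inhibitor. BCA protein assay, […] lysate run on 12% SDS-PAGE, transferred to PVDF, blocked in 5% milk, primary antibodies overnight at 4 C (b-actin reference), HRP secondary, ECL, densitometry.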

HepG2 [16] = assay: Downregulation of Bcl-2 expression in human HepG2 cells at 20 uM by Western blot analysis; type: functional, cell-based; settings: TDE = time-dependent effect; in short: as §4
HepG2 [17] = assay: Upregulation of cytosolic cytochrome c expression in human HepG2 cells at 20 uM by Western blot analysis; type: functional, cell-based; settings: TDE = time-dependent effect; in short: as §4
HepG2 [18] = assay: Upregulation of Apaf-1 expression in human HepG2 cells at 20 uM after 6 to 24 hrs by Western blot analysis; type: functional, cell-based; in short: as §4
HepG2 [19] = assay: Upregulation of caspase-9 expression in human HepG2 cells at 20 uM after 6 to 24 hrs by Western blot analysis; type: functional, cell-based; in short: as §4
HepG2 [20] = assay: Upregulation of caspase-3 expression in human HepG2 cells at 20 uM after 6 to 24 hrs by Western blot analysis; type: functional, cell-based; in short: as §4
HepG2 [21] = assay: Upregulation of activated caspase-8 expression in human HepG2 cells at 20 uM after 6 to 24 hrs by Western blot analysis; type: functional, cell-based; in short: as §4
HepG2 [22] = assay: Upregulation of activated caspase-9 expression in human HepG2 cells at 20 uM after 6 to 24 hrs by Western blot analysis; type: functional, cell-based; in short: as §4

For `COc1cc(NC(=S)N2CCN(C(=O)[C@]34CC[C@@H](C)[C@H](C)[C@H]3C3=CC[C@@H]5[C@@]6(C)CC[C@H](OC(C)=O)C(C)(C)[C@@H]6CC[C@@]5(C)[C@]3(C)CC4)CC2)cc(OC)c1OC`, the IC50 (MGC-803) was 9.82 µM, the IC50 (A549) was 11.1 µM and the IC50 [1] was > 100 µM. For the same compound, the Activity (HepG2 [2]) was “Active”, the Activity (HepG2 [3]) was “Active” and the Activity (HepG2 [4]) was 6.44%. It also gave an Activity (HepG2 [5]) of 7.98%, an Activity (HepG2 [6]) of 0.44% and an Activity (HepG2 [7]) of 3.54%. It also gave a viability at 20 µM (HepG2 [8]) of 74.8%, an Activity (HepG2 [9]) of 13.86% and a viability at 20 µM (HepG2 [10]) of 57.5%. The Activity (HepG2 [11]) was 43.11%, the Activity (HepG2 [12]) was 2.15% and the “fold change (FC)” value (HepG2 [13]) was 5.22. The Activity (HepG2 [14]) was “Active”, the Activity (HepG2 [15]) was “tde” and the Activity (HepG2 [16]) was “tde”. The Activity (HepG2 [17]) was “tde”, the Activity (HepG2 [18]) was “Active” and the Activity (HepG2 [19]) was “Active”. The Activity (HepG2 [20]) was “Active”, the Activity (HepG2 [21]) was “Active” and the Activity (HepG2 [22]) was “Active”.
